Entries after “also recorded” stand apart in the source; their conditions may differ.

The subject of assay [1] is F-H69 (fluorescein-labeled Ψm^3ΨΨ). As to the kind of experiment: Quantum dot. The note with it: Qdot analysis; 1 nM F-H69, 1 nM Qdot 655, 16 h at 4 °C. Type of assay: binding, E. coli. The method in brief: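 F-H69 was pre-incubated 1 h at 4 °C with anti-fluorescein Qdot 655, then with beads 16 h at 4 °C. Washes: PBS, SuperBlock, then 0.005% TX-100. Per-bead Qdot (em 655 nm) and fluorescein (em 521 nm) pixel intensities (1–255) taken at predefined exposures. Peptide-free beads served as control.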

Assay [2] is described as follows: TentaGel bead control with free fluorescein. The note with it: peptide on TentaGel beads; fluorescence microscopy. The assay is classed as binding. The method in brief: (§1)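 Peptide beads were washed free of DMF, blocked 3 h in SuperBlock (PBS, 0.05% Tween-20) and rinsed with water. About 10–12 beads were shaken with fluorescent probe for 24 h at 4 °C, with fresh probe added for repeated cycles. Beads were then water-washed and viewed by fluorescence microscopy. Peptide-free beads set background. Labelled RNAs were gel-purified (20% denaturing PAGE), stored in 10 mM HEPES pH 7.4 and renatured.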

For a further assay, the system named is F-TAR RNA. As to the kind of experiment: TentaGel bead fluorescence assay with F-TAR RNA. The assay is classed as binding. The note with it: peptide on TentaGel beads, fluorescence microscopy.
Assay [3] concerns F-18S RNA (human A-site rRNA). As to the kind of experiment: TentaGel bead fluorescence assay with F-18S RNA. Type of assay: binding. The note with it: peptide on TentaGel beads; fluorescence microscopy. The method in brief:
as §1

For another assay, the system named is H69 RNA. The note with it: relative to NQVANHQ-NH2 (1:1), ref [15b]; cited from earlier work.
The next assay relates to human H69. The note with it: relative to NQVANHQ-NH2; due to non-specific binding, ref [15b]; cited from earlier work.

Consider NQVANHQ, for which the “bead intensity compared with STYTSVS beads” value in assay [1] is “higher than STYTSVS beads”. For the same substance, the “on-bead interaction with free fluorescein” value in assay [2] is “do not show any fluorescence”. The “on-bead interaction with F-TAR RNA” value in the assay with F-TAR RNA is “did not show any interaction; also recorded: do not show any fluorescence”. In addition, the “on-bead interaction with F-18S RNA” value in assay [3] was “did not show any interaction; also recorded: do not show any fluorescence”.
Consider STYTSVS, for which the “on-bead interaction with free fluorescein” value in assay [2] is recorded as “do not show any fluorescence”. The “on-bead interaction with F-TAR RNA” value in the assay with F-TAR RNA was “with the exception those containing STYTSVS and F-TAR RNA”; in the assay on F-TAR RNA (listed as STYSTVS) it was “showed interaction”. Further, the “on-bead interaction with F-18S RNA” value in assay [3] is reported as “do not show any fluorescence”.
Consider neomycin, for which the “stoichiometry with H69” value with H69 RNA was “higher stoichiometries”. For the same substance, in the assay with human H69, the “selectivity with human H69” value was “lower selectivity with human H69”.

The values above are taken from article PMC3594512 (Bioorganic & medicinal chemistry, 2013).
